Bioassay records as filed in PubChem.
A selection: hits, their analogues and other compounds. The true share with any hit is near 1%.
TNF necrop inh – inhibitors of TNF-alpha induced necroptosis in Jurkat FADD-/- cells; Jurkat FADD-/- TNF necroptosis rescue, ATP luminescence, 24 h; 0 = TNF only, 100 = no-TNF cells; activation (protection from cell death), % at 10 µM; 0.068% of 220,000 active; AID 463075;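 active = activation, meaning protection from cell death, of at least 50% relative to plate controls; inactive = activation below 50%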;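 also: necroptosis triggered by 40 ng/mL TNF-alpha added together with compound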
L929 necroptosis – blocks zVAD induced death of L929 cells; L929 zVAD necroptosis rescue, ATP luminescence, 24 h; with zVAD 60 µM; viability rescue, % at 10 µM; 0.38% of 220,000 active; AID 1377;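 active = activation, scaled between plate controls, above about 75%, limit read from the data; inactive = activation under that limit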;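 also: 0% = zVAD with DMSO and 100% = DMSO alone without zVAD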
Rad51 HR inh – blocks human Rad51 in homologous recombination; inhibition, % at 10 µM; hRad51 DNA strand exchange, fluorescence dequenching; Q06609; 0.085% of 200,000 active; AID 1385;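 active = inhibition above 40% at the single screening dose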;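 also: 0% = DMSO control wells and 100% = blanks with heterologous ssDNA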
Target sequence (Q06609 whole entry, looked up): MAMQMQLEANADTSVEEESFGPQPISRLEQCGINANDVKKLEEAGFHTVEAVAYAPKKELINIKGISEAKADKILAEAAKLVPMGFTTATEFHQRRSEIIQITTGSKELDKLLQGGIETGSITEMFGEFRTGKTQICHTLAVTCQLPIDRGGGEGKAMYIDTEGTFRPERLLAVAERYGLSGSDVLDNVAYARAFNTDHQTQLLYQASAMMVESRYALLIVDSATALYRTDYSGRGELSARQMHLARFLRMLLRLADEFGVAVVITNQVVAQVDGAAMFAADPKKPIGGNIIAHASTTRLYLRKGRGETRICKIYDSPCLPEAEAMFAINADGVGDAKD
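Assay system: Human Rad51 nucleoprotein filaments preassembled on unlabelled ssDNA | Reagent: Donor/quencher-labelled 47-bp dsDNA substrate | Doses: One concentration, 10 µM final | Times: 37 °C 15-min filament assembly, 30-min compound preincubation, 15-min exchange | Technique: Fluorescein emission 520 nm, excitation 485 nm | Benchmarks: Plate control and blank wells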
Efa HMGR inh – blocks class II HMG-CoA reductase of Enterococcus faecalis; purified E. faecalis HMGR, NADPH absorbance 340 nm kinetic; inhibition, % at 10 µM; 0.41% of 190,000 active; AID 1066;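 active = inhibition above a set limit, the median over all tested compounds plus 3 SD, cut at about 9.5% in these data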;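 also: enzyme runs in reverse so mevalonate oxidation gives rising NADPH absorbance; 0% = complete reaction with DMSO and 100% = background rate lacking mevalonate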
PERK inh – human PERK inhibition, primary cell-based screen | AID 1416 | CHO PERK-DD fusion, SEAP luminescence translation reporter | 0.17% of 220,000 active | Q9NZJ5 | inhibition, % at 5.6 µM;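 active = inhibition above the mean inhibition of all tested compounds plus 3 SD, set separately per screening campaign, cut at about 2.9% in these data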;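 also: PERK kinase domain activated by AP20187 dimerizer at 100 nM; 0% = DMSO with dimerizer and 100% = rapamycin at 8.4 µM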
Numbers without * were called inactive; nt = not tested or not shown.

SMILES	TNF necrop inh	L929 necroptosis	Rad51 HR inh	Efa HMGR inh	PERK inh
Cc1ccc(C2/C(=C(\O)c3ccc4c(c3)OCCO4)C(=O)C(=O)N2CCCN(C)C)o1 (centres undefined)	1	1	94*	4	1
COC(=O)[C@@]1(Cc2ccc(F)cc2)[C@H]2c3cc(C(=O)N(C)C)n(Cc4nc5ccccc5[nH]4)c3C[C@H]2CN1C(=O)c1ccccc1	0	4	0	11*	-1
Cc1cc(=O)[nH]c(SCC(=O)Nc2ccc3c(c2)OCCO3)n1	0	-1	nt	-8	3.3*
Cc1ccccc1OCCC(=O)OCC(=O)Nc1cc(S(=O)(=O)N2CCOCC2)ccc1Cl	0	2	2	13*	1
C=CCNC(=O)c1c(C(F)(F)F)nn(C)c1Cl	-3	4	2	9.6*	0
O=C(CSc1nccc(=O)[nH]1)Nc1ccc2c(c1)OCCO2	0	-1	nt	-3	1
COc1ccc(NS(=O)(=O)c2ccc(NC(=O)C(CCSC)NC(N)=O)cc2)cc1 (centres undefined)	2	0	42*	nt	1
Cc1ncc(CN2CCC(CO)(CCc3ccccc3)CC2)s1	0	0	-1	-2	2
CCN1/C(=C/C(C)=C/c2sc3ccccc3[n+]2CC)Sc2ccccc21	-15	11	81*	1	0
Cc1ccc(S(=O)(=O)N(CC(=O)NCCSCc2ccco2)c2ccc(F)cc2)cc1	0	0	nt	-3	3.2*
O=C(Cc1cccs1)NCc1ccccc1	6	1	-5	-10	1
CC1(C)CC(N=c2cc(-c3ccccc3)oc3ccc(Cl)cc23)CC(C)(C)N1	-15	-3	53*	-2	0
CC(C)CNC(=O)c1cccc(NC(=O)CCc2ccccc2)c1	3	1	nt	-1	1
Cc1ccc(N(CC(=O)NCCSCc2ccco2)S(=O)(=O)c2ccc(F)cc2)cc1	-1	-1	nt	-4	1
N/C(=N\OC(=O)C1CC1)c1ccc([N+](=O)[O-])s1	-8	0	16	nt	1
CCN(CC)CCNC(=O)c1ccc2c(c1)ncn2C1CCCCC1	0	93*	-2	-5	0
CC(C)Oc1ccc(C(=O)Nc2cccc3cccnc23)cc1	1	2	-1	2	-1
Cc1nnc(SCC(=O)Nc2ccc(Cl)cn2)s1	2	1	9	-3	1
CC(C)(C)n1nnnc1SCC(=O)Nc1nn(-c2ccccc2)nc1C(N)=O	1	2	0	10.0*	0
COc1ccc(/C=N\NC(=O)CNC(=O)C(c2ccccc2)c2ccccc2)cc1[N+](=O)[O-]	1	1	-3	-4	1
COc1ccc(/C=N/NC(=O)C(C)Sc2ccccn2)cc1[N+](=O)[O-] (centres undefined)	-2	2	6	15*	0
Cc1ccc(C(C)C)c(OCc2nn(CC(=O)c3ccc(OC(F)F)cc3)c3[n+]2CCCCC3)c1	-11	11	-6	-2	0
CC(C)N(C(=O)/C=C/c1cccc([N+](=O)[O-])c1)C(C)C	0	2	-6	-1	3.6*
COc1ccc(N2CCN(CC(=O)NC(=O)NC(C)(C)C)CC2)cc1	-2	20	8	-12	0
Cc1nn(-c2ccccc2)nc1C(=O)Oc1cc(C(F)(F)F)nn1-c1ccccc1	0	0	12	nt	0
SMILES	TNF necrop inh	L929 necroptosis	Rad51 HR inh	Efa HMGR inh	PERK inh
COc1ccccc1OCCC(=O)OCC(=O)Nc1cc(S(=O)(=O)N2CCOCC2)ccc1Cl	0	1	-11	4	0
N#CCSc1nc2sc3c(c2c(=O)n1C1CCCCC1)CCCC3	68*	12	4	0	0
CC(=O)N(CC(=O)Nc1nn(-c2ccccc2)nc1C(N)=O)Cc1ccccc1	-4	1	-34	-4	-1
COc1ccc(-c2nc3cc(NC(=O)Cc4ccc(OC)c(OC)c4)ccc3o2)cc1	0	89*	1	2	-1
CCN(CC)C(=O)C1=C(C)Nc2ncnn2C1c1cccnc1 (centres undefined)	0	3	0	9	1
CCS(=O)(=O)n1nc(-c2ccco2)nc1N	1	0	3	10*	1
Cc1ccc(F)cc1NC(=O)CSc1ncccn1	1	1	-5	-10	1
O=C(NC1=NCCS1)c1cccc(N2C(=O)c3ccccc3C2=O)c1	0	1	41*	-1	1
CC(=O)NCC1(O)CCCC(C)C1 (centres undefined)	1	1	-6	nt	2
O=C(/C=C\Nc1ccc(Cl)cn1)c1ccc(Br)cc1	1	2	-6	11*	1
O=C(Cc1cccs1)NCc1ccncc1	-2	0	nt	-3	3.0*
COc1cc2c(cc1OC)C(c1cccs1)N(C(=O)c1ccc(S(=O)(=O)N(C)C)cc1)CC2 (centres undefined)	1	0	8	nt	1
COc1ccc(N2CCN(CCC(N)=O)CC2)cc1	1	0	108*	-5	1
O=C(Cc1csc(-c2ccccc2)n1)NCc1cccs1	1	0	-4	11*	0
O=C(CSc1nnnn1-c1ccccc1)Nc1ccc(N2CCOCC2)c(Cl)c1	0	0	1	15*	2
CNS(=O)(=O)c1cccc(C(=O)OCC(=O)N(Cc2ccccc2)C(C)(C)C)c1	-1	1	16	0	0
OCCCN=c1cc(-c2ccccc2)oc2ccc(Cl)cc12	-2	1	-9	-4	-1
C=CC1CN(C(=O)OCC(Cl)(Cl)Cl)C2CC3c4ccc(OC)cc4NC3C3CC1C2CO3 (centres undefined)	nt	nt	-5	nt	nt
Cc1ccc(/C=C2\C(=O)Nc3ccccc32)o1	0	78*	-5	-2	0
Cc1ccc(N2C(=O)CCC2(C(N)=O)c2ccccc2)cc1 (centres undefined)	-1	0	-5	-1	1
COCCCNC(=O)c1c(N)n(-c2ccc3c(c2)OCO3)c2nc3ccccc3nc12	-3	84*	-1	2	-1
Cc1ccc(NC(=O)CCc2ccc(S(=O)(=O)N3CCOCC3)cc2)c(C)c1	0	-1	-9	15*	0
O=C(CC(=O)NN=C1CCCCCC1)NCc1cccnc1	2	0	-49	15*	0
C=CCOc1cccc(CNc2cccc(C(=O)O)c2)c1	1	0	nt	nt	2
CNS(=O)(=O)c1ccc(NC(=O)C(CCSC)NC(N)=O)cc1 (centres undefined)	1	2	5	-11	0
Cc1cc(C)c2c3c(sc2n1)C(=O)N(c1ccccc1)CC(=O)N3	1	0	-3	nt	-1
COc1ccc(C2/C(=C(\O)c3ccc4c(c3)OCCO4)C(=O)C(=O)N2CCCN(C)C)cc1 (centres undefined)	0	2	-2	-5	0
